{"source": "PubChem BioAssay AID624084", "about": "(The Scripps Research Institute Molecular Screening Center, 2012)", "biological_target": "metallo-beta-lactamase IMP-1 (Pseudomonas aeruginosa)", "test": "IMP-1 metallo-beta-lactamase inhibitors, Ki determination, late-stage follow-up, nonselective VIM-2 MBL inhibitor project, biochemical, absorbance, Ki and Km (AID 624084)", "details": "recombinant IMP-1, nitrocefin hydrolysis absorbance 495 nm, kinetic", "outline": "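Material: IMP-1 enzyme; input: 0.1 nM IMP-1; medium: pH 7.1 HEPES, ZnSO4, Brij 35; incubation: 6 min read, room temperature; detection: kinetic absorbance, 495 nm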"}
{"smiles": "CN1CCN(NC(=O)CN2C(=O)/C(=C/c3c(Cl)ccc(Cl)c3Cl)SC2=S)CC1", "values": [{"measurement": "Ki", "result": 930, "unit": "nM"}]}
